# Experimental data collected from several papers.
# Protocols differ between the studies behind these lines.
# Cell line: Vero
# Effect on: cell growth or viability
Compound,technique,time,IC50
COc1ccc(C2CC(c3ccc(Nc4nnc(-c5ccc(Cl)cc5)c5ccccc45)cc3)=NN2)cc1 (stereo not shown),,,3.22 µM
COc1ccc(NC(=O)C2=C(C)NC(C)=C(C(=O)Nc3cc(OC)c(Cl)cc3OC)C2c2ccco2)c(OC)c1 (stereo not shown),MTT,,68.1 µM
Oc1ccc(C2CC(c3ccc(Nc4nnc(-c5ccc(Cl)cc5)c5ccccc45)cc3)=NN2)cc1 (stereo not shown),,,4.35 µM
COc1ccc(NC(=O)C2=C(C)NC(C)=C(C(=O)Nc3cc(OC)c(Cl)cc3OC)C2c2ccc(Cl)cc2)c(OC)c1 (stereo not shown),MTT,,54 µM
CCOC(=O)c1ccc(NC(=O)Cn2c(=O)c3cc(I)ccc3n(Cc3ccccc3)c2=O)cc1,,,49.1 µM
C#Cc1cccc(Nc2ncnc3cc(OCCOC)c(OCCOC)cc23)c1,MTT,72 h,67 µM
CNC(=O)c1ccc(NC(=O)Cn2c(=O)c3cc(I)ccc3n(Cc3ccccc3)c2=O)cc1,,,46.9 µM
S=c1nc(-c2ccc(Nc3nnc(-c4ccc(Cl)cc4)c4ccccc34)cc2)cc(-c2ccccc2)[nH]1,,,4.12 µM
C=CC(=O)Nc1cc(Nc2nccc(-c3cn(C)c4ccccc34)n2)c(OC)cc1N(C)CCN(C)C,MTT,72 h,181 µM
Cc1cc(C)n(-c2ccc(NC(=O)Cn3c(=O)c4cc(I)ccc4n(Cc4ccccc4)c3=O)cc2)n1,,,45.5 µM
Cc1ncc(CN2CCN(Cc3ccccn3)CC2)c2cc(C(=O)c3ccc4c(c3)OCCO4)oc12,MTT,72 h,50.1 µM
COc1ccc(NC(=O)C2=C(C)NC(C)=C(C(=O)Nc3cc(OC)c(Cl)cc3OC)C2c2ccccc2)c(OC)c1 (stereo not shown),MTT,,59.6 µM
Clc1ccc(-c2nnc(Nc3ccc(C4=NNC(c5ccc(Cl)cc5)C4)cc3)c3ccccc23)cc1 (stereo not shown),,,4.25 µM
COc1ccc(NC(=O)C2=C(C)NC(C)=C(C(=O)Nc3ccc(OC)cc3OC)C2c2ccco2)c(OC)c1,MTT,,51.6 µM
Cc1nnc(-c2ccc(NC(=O)Cn3c(=O)c4cc(I)ccc4n(Cc4ccccc4)c3=O)cc2)o1,,,46.1 µM
COc1ccc(NC(=O)C2=C(C)NC(C)=C(C(=O)Nc3ccc(OC)cc3OC)C2c2ccc(Cl)cc2)c(OC)c1,MTT,,76.4 µM
Cc1ccc2c(-c3cc4c(CN5CCN(Cc6ccccn6)CC5)cnc(C)c4o3)cc(=O)oc2c1,MTT,72 h,60.4 µM
COc1ccc(NC(=O)C2=C(C)NC(C)=C(C(=O)Nc3cc(OC)c(Cl)cc3OC)C2c2ccc(O)cc2)c(OC)c1 (stereo not shown),MTT,,60.2 µM
OC(Cn1cncn1)(Cn1cncn1)c1ccc(F)cc1F,MTT,24 h,173 µM
